Measurements taken from ChEMBL document CHEMBL5131497, “Design, Synthesis, and Characterization of TNP-2198, a Dual-Targeted Rifamycin-Nitroimidazole Conjugate with Potent Activity against Microaerophilic and Anaerobic Bacterial Pathogens” (J Med Chem, 2022).
In brackets after ≈: the same amount, converted by molar mass.

Key:
Assay type in all cases: functional
Staphylococcus aureus = experiment: Antibacterial activity against Staphylococcus aureus ATCC 29213
Helicobacter pylori [1] = experiment: Antibacterial activity against Helicobacter pylori ATCC 700392
Summary of the method: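 Agar dilution per CLSI. Wild-type H. pylori ATCC 700392 (CB1531). Drugs prepared from 100× stocks as 2-fold dilutions in Mueller–Hinton agar with aged (≥2 weeks) sheep blood (5% v/v). Combinations were at 1:1 molar ratio. MIC read after 5 days at 35 °C under microaerobic atmosphere from a campylobacter gas-generating system.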

Clostridioides difficile [2] = experiment: Antibacterial activity against Clostridioides difficile ATCC 9689
Helicobacter pylori [3] = experiment: Antibacterial activity against rifampicin resistant Helicobacter pylori harboring rpoBL525I/D530N mutant
Clostridioides difficile [4] = experiment: Antibacterial activity against rifampicin-resistant Clostridioides difficile harboring rpoBQ489K mutant
Clostridioides difficile [5] = experiment: Antibacterial activity against Clostridioides difficile BAA 1382

Compound	MIC (Staphylococcus aureus) [µg/mL]	MIC (Helicobacter pylori [1]) [µg/mL]	MIC (Clostridioides difficile [2]) [ng/mL]	MIC (Helicobacter pylori [3]) [µg/mL]	MIC (Clostridioides difficile [4]) [µg/mL]	MIC (Clostridioides difficile [5]) [ng/mL]
CO[C@H]1/C=C/O[C@@]2(C)Oc3c(C)c(O)c4c(O)c(c5c(nc6cc(C)ccn65)c4c3C2=O)NC(=O)/C(C)=C\C=C\[C@H](C)[C@H](O)[C@@H](C)[C@@H](O)[C@@H](C)[C@H](OC(C)=O)[C@@H]1C [RIFAXIMIN]	0.06 (≈ 0.0763 µM)	1 (≈ 1.27 µM)	4 (≈ 0.00509 µM)	–	–	–
CO[C@H]1/C=C/O[C@@]2(C)Oc3c(C)c(O)c4c(O)c(c(/C=N/N5CCN(CCn6c([N+](=O)[O-])cnc6C)CC5)c(O)c4c3C2=O)NC(=O)/C(C)=C\C=C\[C@H](C)[C@H](O)[C@@H](C)[C@@H](O)[C@@H](C)[C@H](OC(C)=O)[C@@H]1C	0.03 (≈ 0.0312 µM)	0.25 (≈ 0.26 µM)	2 (≈ 0.00208 µM)	2 (≈ 2.08 µM)	2 (≈ 2.08 µM)	0.5 (≈ 0.00052 µM)
CO[C@H]1/C=C/O[C@@]2(C)Oc3c(C)c(O)c4c(O)c(c5c(nc6ccc(CCC(=O)N7CCN(CCn8c([N+](=O)[O-])cnc8C)CC7)cn65)c4c3C2=O)NC(=O)/C(C)=C\C=C\[C@H](C)[C@H](O)[C@@H](C)[C@@H](O)[C@@H](C)[C@H](OC(C)=O)[C@@H]1C	–	1 (≈ 0.939 µM)	4 (≈ 0.00376 µM)	> 8	4 (≈ 3.76 µM)	4 (≈ 0.00376 µM)
CO[C@H]1/C=C/O[C@@]2(C)Oc3c(C)c(O)c4c(O)c(c(N5CCN(CCn6c([N+](=O)[O-])cnc6C)CC5)c(O)c4c3C2=O)NC(=O)/C(C)=C\C=C\[C@H](C)[C@H](O)[C@@H](C)[C@@H](O)[C@@H](C)[C@H](OC(C)=O)[C@@H]1C	< 0.015	0.06 (≈ 0.0642 µM)	0.25 (≈ 0.000267 µM)	–	–	0.25 (≈ 0.000267 µM)
CO[C@H]1/C=C/O[C@@]2(C)Oc3c(C)c(O)c4c(O)c(c(N5CCN(Cc6ccc(CO[C@@H]7COc8nc([N+](=O)[O-])cn8C7)cc6)CC5)c(O)c4c3C2=O)NC(=O)/C(C)=C\C=C\[C@H](C)[C@H](O)[C@@H](C)[C@@H](O)[C@@H](C)[C@H](OC(C)=O)[C@@H]1C	< 0.008	0.5 (≈ 0.468 µM)	8 (≈ 0.00748 µM)	–	–	–
CO[C@H]1/C=C/O[C@@]2(C)Oc3c(C)c(O)c4c(O)c(c(N5CCN(C(=O)CO[C@@H]6COc7nc([N+](=O)[O-])cn7C6)CC5)c(O)c4c3C2=O)NC(=O)/C(C)=C\C=C\[C@H](C)[C@H](O)[C@@H](C)[C@@H](O)[C@@H](C)[C@H](OC(C)=O)[C@@H]1C	2 (≈ 1.99 µM)	4 (≈ 3.97 µM)	–	–	–	–

Continued, in another order:

MIC (Staphylococcus aureus) [µg/mL]	MIC (Helicobacter pylori [1]) [µg/mL]	MIC (Clostridioides difficile [2]) [ng/mL]	Compound	MIC (Helicobacter pylori [3]) [µg/mL]	MIC (Clostridioides difficile [4]) [µg/mL]	MIC (Clostridioides difficile [5]) [ng/mL]
0.03 (≈ 0.0309 µM)	0.03 (≈ 0.0309 µM)	–	CO[C@H]1/C=C/O[C@@]2(C)Oc3c(C)c(O)c4c(c3C2=O)C2=NC3(CCN(CC5(C)Cn6cc([N+](=O)[O-])nc6O5)CC3)NC2=C(NC(=O)/C(C)=C\C=C\[C@H](C)[C@H](O)[C@@H](C)[C@@H](O)[C@@H](C)[C@H](OC(C)=O)[C@@H]1C)C4=O (stereo partly specified)	–	–	–
0.008 (≈ 0.00831 µM)	0.25 (≈ 0.26 µM)	1 (≈ 0.00104 µM)	CO[C@H]1/C=C/O[C@@]2(C)Oc3c(C)c(O)c4c(O)c(c(N5CCN(CC6(C)Cn7cc([N+](=O)[O-])nc7O6)CC5)c(O)c4c3C2=O)NC(=O)/C(C)=C\C=C\[C@H](C)[C@H](O)[C@@H](C)[C@@H](O)[C@@H](C)[C@H](OC(C)=O)[C@@H]1C (stereo partly specified)	–	–	–
0.015 (≈ 0.0142 µM)	1 (≈ 0.948 µM)	30 (≈ 0.0284 µM)	CO[C@H]1/C=C/O[C@@]2(C)Oc3c(C)c(O)c4c(O)c(c(N5CCN(c6ccc(OCC7(C)Cn8cc([N+](=O)[O-])nc8O7)cc6)CC5)c(O)c4c3C2=O)NC(=O)/C(C)=C\C=C\[C@H](C)[C@H](O)[C@@H](C)[C@@H](O)[C@@H](C)[C@H](OC(C)=O)[C@@H]1C (stereo partly specified)	–	–	–
0.03 (≈ 0.0278 µM)	0.03 (≈ 0.0278 µM)	1 (≈ 0.000927 µM)	CO[C@H]1/C=C/O[C@@]2(C)Oc3c(C)c(O)c4c(c3C2=O)C2=NC3(CCN(Cc5ccc(CO[C@@H]6COc7nc([N+](=O)[O-])cn7C6)cc5)CC3)NC2=C(NC(=O)/C(C)=C\C=C\[C@H](C)[C@H](O)[C@@H](C)[C@@H](O)[C@@H](C)[C@H](OC(C)=O)[C@@H]1C)C4=O	–	–	–
–	0.004 (≈ 0.0041 µM)	1 (≈ 0.00102 µM)	CO[C@H]1/C=C/O[C@@]2(C)Oc3c(C)c(O)c4c(c3C2=O)C2=NC3(CCN(CC(=O)Nc5ncc([N+](=O)[O-])s5)CC3)NC2=C(NC(=O)/C(C)=C\C=C\[C@H](C)[C@H](O)[C@@H](C)[C@@H](O)[C@@H](C)[C@H](OC(C)=O)[C@@H]1C)C4=O	–	–	–
